ChEMBL document CHEMBL1139506, “Effect on K(ATP) channel activation properties and tissue selectivity of the nature of the substituent in the 7- and the 3-position of 4H-1,2,4-benzothiadiazine 1,1-dioxides” (J Med Chem, 2005)

What was measured:
Rattus norvegicus [1] = organism: Rattus norvegicus; assay: Effect on insulin secretion from rat pancreatic islets at 10 uM concentration (n=23); type: functional
Method in brief: (§1)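 Islets isolated by collagenase from fed Wistar rats (180-220 g); groups of 10 preincubated 30 min, 37 °C, in bicarbonate salt medium with 2.8 mM glucose, 0.5% dialyzed albumin, O2/CO2 95:5. Then incubated 90 min, 37 °C, with 16.7 mM glucose plus drug. Insulin measured by radioimmunoassay against rat insulin standard; expressed as % of drug-free 16.7 mM glucose control; mean ± SEM (n).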

Rattus norvegicus [2] = organism: Rattus norvegicus; assay: Concentration required for relaxation of the 30 mM KCl-induced contraction of rat aortic rings (n=4); type: functional; conditions: Aorta, read-out: ED50 (the source's name)
Method in brief: (§2)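 Endothelium-denuded transverse aortic rings (3-4 mm) from fed Wistar rats (180-200 g); isometric tension by force transducer. After 60 min equilibration, contracted with 30 mM KCl; at stable tension, drug added cumulatively until maximal relaxation or up to 0.3 mM. Relaxation expressed as % of KCl contraction; ED50 (50% inhibition of KCl plateau) from dose curves; mean ± SEM (n).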

Rattus norvegicus [3] = organism: Rattus norvegicus; assay: Effect on insulin secretion from rat pancreatic islets at 50 uM concentration (n=16); type: functional; method in brief: as §1
Rattus norvegicus [4] = organism: Rattus norvegicus; assay: Concentration giving 50% relaxation of the 30 mM KCl-induced contraction of rat aortic rings (n=7); type: functional; conditions: Aorta, read-out: ED50 (the source's name); method in brief: as §2
Rattus norvegicus [5] = organism: Rattus norvegicus; assay: Concentration required for 50% inhibition of insulin release in rat pancreatic B-cells; type: functional, cell-based
Rattus norvegicus [6] = organism: Rattus norvegicus; assay: ED50/IC50 ratio was determined; type: functional
Rattus norvegicus [7] = organism: Rattus norvegicus; assay: Effect on insulin secretion from rat pancreatic islets at 1 uM concentration (n=15); type: functional; method in brief: as §1
Rattus norvegicus [8] = organism: Rattus norvegicus; assay: Effect on insulin secretion from rat pancreatic islets at 10 uM concentration (n=15); type: functional; method in brief: as §1
Rattus norvegicus [9] = organism: Rattus norvegicus; assay: Effect on insulin secretion from rat pancreatic islets at 50 uM concentration (n=9); type: functional; method in brief: as §1
Rattus norvegicus [10] = organism: Rattus norvegicus; assay: Effect on insulin secretion from rat pancreatic islets at 10 uM concentration (n=16); type: functional; method in brief: as §1
Rattus norvegicus [11] = organism: Rattus norvegicus; assay: Effect on insulin secretion from rat pancreatic islets at 10 uM concentration (n=37); type: functional
[12] = Ionization constant was determined; type: physicochemical
Method in brief: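 Ionization constant found by UV spectroscopy in aqueous buffers spanning pH 5 to 12; pKa calculated with the Debye-Hückel equation at the absorbance maximum of the basic form.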

Rattus norvegicus [13] = organism: Rattus norvegicus; assay: Effect on insulin secretion from rat pancreatic islets at 50 uM concentration (n=14); type: functional; method in brief: as §1
Rattus norvegicus [14] = organism: Rattus norvegicus; assay: Concentration required for relaxation of the 30 mM KCl-induced contraction of rat aortic rings; Precipitate; type: functional; conditions: Aorta; method in brief: as §2
Rattus norvegicus [15] = organism: Rattus norvegicus; assay: Effect on insulin secretion from rat pancreatic islets at 1 uM concentration (n=16); type: functional; method in brief: as §1
Rattus norvegicus [16] = organism: Rattus norvegicus; assay: Effect on insulin secretion from rat pancreatic islets at 10 uM concentration (n=14); type: functional; method in brief: as §1
Rattus norvegicus [17] = organism: Rattus norvegicus; assay: Concentration giving 50% relaxation of the 30 mM KCl-induced contraction of rat aortic rings (n=6); type: functional; conditions: Aorta, read-out: ED50 (the source's name); method in brief: as §2
Rattus norvegicus [18] = organism: Rattus norvegicus; assay: Effect on insulin secretion from rat pancreatic islets at 1 uM concentration (n=31); type: functional
Rattus norvegicus [19] = organism: Rattus norvegicus; assay: Effect on insulin secretion from rat pancreatic islets at 50 uM concentration (n=35); type: functional
Rattus norvegicus [20] = organism: Rattus norvegicus; assay: Effect on insulin secretion from rat pancreatic islets at 10 uM concentration (n=32); type: functional
Rattus norvegicus [21] = organism: Rattus norvegicus; assay: Effect on insulin secretion from rat pancreatic islets at 50 uM concentration (n=15); type: functional; method in brief: as §1
Rattus norvegicus [22] = organism: Rattus norvegicus; assay: Concentration giving 50% relaxation of the 30 mM KCl-induced contraction of rat aortic rings (n=11); conditions: Aorta, read-out: ED50
Rattus norvegicus [23] = organism: Rattus norvegicus; assay: Effect on insulin secretion from rat pancreatic islets at 10 uM concentration (n=24); type: functional; method in brief: as §1
Rattus norvegicus [24] = organism: Rattus norvegicus; assay: Effect on insulin secretion from rat pancreatic islets at 10 uM concentration (n=22); type: functional; method in brief: as §1
Rattus norvegicus [25] = organism: Rattus norvegicus; assay: Concentration giving 50% relaxation of the 30 mM KCl-induced contraction of rat aortic rings (n=8); type: functional, Aorta; conditions: read-out: ED50 (the source's name); method in brief: as §2
Rattus norvegicus [26] = organism: Rattus norvegicus; assay: Effect on insulin secretion from rat pancreatic islets at 50 uM concentration (n=20); type: functional; method in brief: as §1
Rattus norvegicus [27] = organism: Rattus norvegicus; assay: Effect on insulin secretion from rat pancreatic islets at 50 uM concentration (n=13); type: functional; method in brief: as §1
Rattus norvegicus [28] = organism: Rattus norvegicus; assay: Effect on insulin secretion from rat pancreatic islets at 10 uM concentration (n=13); type: functional; method in brief: as §1
Rattus norvegicus [29] = organism: Rattus norvegicus; assay: Effect on insulin secretion from rat pancreatic islets at 1 uM concentration (n=14); type: functional; method in brief: as §1
Rattus norvegicus [30] = organism: Rattus norvegicus; assay: Effect on insulin secretion from rat pancreatic islets at 50 uM concentration (n=23); type: functional; method in brief: as §1
Rattus norvegicus [31] = organism: Rattus norvegicus; assay: Effect on insulin secretion from rat pancreatic islets at 1 uM concentration (n=19); type: functional; method in brief: as §1
Rattus norvegicus [32] = organism: Rattus norvegicus; assay: Concentration required for relaxation of the 30 mM KCl-induced contraction of rat aortic rings; type: functional; conditions: Aorta; method in brief: as §2
Rattus norvegicus [33] = organism: Rattus norvegicus; assay: Concentration giving 50% relaxation of the 30 mM KCl-induced contraction of rat aortic rings (n=3); type: functional; conditions: Aorta, read-out: ED50 (the source's name); method in brief: as §2
Rattus norvegicus [34] = organism: Rattus norvegicus; assay: Effect on insulin secretion from rat pancreatic islets at 50 uM concentration (n=12); type: functional; method in brief: as §1

SMILES: CCC(C)NC1=NS(=O)(=O)c2cc(C(=O)O)ccc2N1 (stereo not drawn)
- Residual insulin release (Rattus norvegicus [1]): 93%
- EC50 (Rattus norvegicus [2]): > 300 µM
- Residual insulin release (Rattus norvegicus [3]): 91.2%

SMILES: CCCNC1=NS(=O)(=O)c2cc([N+](=O)[O-])ccc2N1
- EC50 (Rattus norvegicus [4]): 15.7 µM
- Residual insulin release (Rattus norvegicus [3]): 88.9%

SMILES: CCC(C)NC1=NS(=O)(=O)c2cc(OC)ccc2N1 (stereo not drawn)
- IC50 (Rattus norvegicus [5]): 4 µM
- Ratio (Rattus norvegicus [6]): 4.4
- Residual insulin release (Rattus norvegicus [7]): 92.4%
- Residual insulin release (Rattus norvegicus [8]): 23.4%
- EC50 (Rattus norvegicus [2]): 17.5 µM
- Residual insulin release (Rattus norvegicus [9]): 8.5%

SMILES: CCCCCc1ccc2c(c1)S(=O)(=O)NC(NC(C)C)=N2
- Residual insulin release (Rattus norvegicus [10]): 106%
- EC50 (Rattus norvegicus [2]): 20.1 µM

SMILES: CC(C)NC1=NS(=O)(=O)c2cc([N+](=O)[O-])ccc2N1
- EC50 (Rattus norvegicus [2]): 23.1 µM
- Residual insulin release (Rattus norvegicus [11]): 64%
- pKa [12]: 7.91
- Residual insulin release (Rattus norvegicus [13]): 4.8%

SMILES: CC(C)NC1=NS(=O)(=O)c2ccccc2N1
- IC50 (Rattus norvegicus [5]): 3.8 µM
- Ratio (Rattus norvegicus [6]): >79
- Residual insulin release (Rattus norvegicus [10]): 34.9%
- Residual insulin release (Rattus norvegicus [7]): 73.7%
- EC50 (Rattus norvegicus [2]): > 300 µM
- pKa [12]: 9.98

SMILES: CCNC1=NS(=O)(=O)c2cc(S(C)(=O)=O)ccc2N1
- Residual insulin release (Rattus norvegicus [10]): 91.6%
- EC50 (Rattus norvegicus [2]): > 300 µM

SMILES: CC(C)NC1=NS(=O)(=O)c2cc(S(C)(=O)=O)ccc2N1
- Residual insulin release (Rattus norvegicus [8]): 90.5%
- EC50 (Rattus norvegicus [2]): 127 µM

SMILES: O=S1(=O)N=C(NC2CCC2)Nc2ccccc21
- ED50 (Rattus norvegicus [14]): Insoluble
- Residual insulin release (Rattus norvegicus [15]): 79.9%
- Residual insulin release (Rattus norvegicus [16]): 29.8%

SMILES: CCC(C)NC1=NS(=O)(=O)c2ccccc2N1 (stereo not drawn)
- Residual insulin release (Rattus norvegicus [10]): 42.7%
- ED50 (Rattus norvegicus [14]): Precipitate
- Residual insulin release (Rattus norvegicus [15]): 90.4%

SMILES: CC(C)NC1=NS(=O)(=O)c2cc(Cl)ccc2N1
- IC50 (Rattus norvegicus [5]): 0.7 µM
- Ratio (Rattus norvegicus [6]): 52
- EC50 (Rattus norvegicus [17]): 36.3 µM
- Residual insulin release (Rattus norvegicus [18]): 36.2%
- Residual insulin release (Rattus norvegicus [19]): 5.7%
- Residual insulin release (Rattus norvegicus [20]): 4.9%

SMILES: CC(C)NC1=NS(=O)(=O)c2cc(N)ccc2N1
- Residual insulin release (Rattus norvegicus [21]): 85.8%
- EC50 (Rattus norvegicus [2]): > 300 µM
- pKa [12]: 10.5

SMILES: CC1=Nc2ccc(Cl)cc2S(=O)(=O)N1 [DIAZOXIDE]
- IC50 (Rattus norvegicus [5]): 22.6 µM
- Ratio (Rattus norvegicus [6]): 1
- Residual insulin release (Rattus norvegicus [10]): 73.9%
- Residual insulin release (Rattus norvegicus [7]): 87.5%
- EC50 (Rattus norvegicus [22]): 22.4 µM
- Residual insulin release (Rattus norvegicus [3]): 26.7%

SMILES: CCNC1=NS(=O)(=O)c2cc(OCC)ccc2N1
- EC50 (Rattus norvegicus [2]): 162 µM
- Residual insulin release (Rattus norvegicus [23]): 75%

SMILES: COC(=O)c1ccc2c(c1)S(=O)(=O)NC(NC(C)C)=N2
- Residual insulin release (Rattus norvegicus [24]): 95.7%
- EC50 (Rattus norvegicus [25]; Rattus norvegicus, Aorta): > 200 µM
- Residual insulin release (Rattus norvegicus [26]): 94.3%

SMILES: O=[N+]([O-])c1ccc2c(c1)S(=O)(=O)NC(NC1CCC1)=N2
- EC50 (Rattus norvegicus [2]): 13.8 µM
- Residual insulin release (Rattus norvegicus [27]): 59.6%

SMILES: CC(C)NC1=NS(=O)(=O)c2cc(C(F)(F)F)ccc2N1
- IC50 (Rattus norvegicus [5]): 1.7 µM
- Ratio (Rattus norvegicus [6]): 7.7
- Residual insulin release (Rattus norvegicus [28]): 7.4%
- EC50 (Rattus norvegicus [17]): 13.1 µM
- Residual insulin release (Rattus norvegicus [29]): 71.5%
- Residual insulin release (Rattus norvegicus [27]): 7.1%
- pKa [12]: 8.96

SMILES: CC(C)NC1=NS(=O)(=O)c2cc(C(N)=O)ccc2N1
- Residual insulin release (Rattus norvegicus [1]): 76.6%
- EC50 (Rattus norvegicus [2]): 175 µM

SMILES: CC(C)C(C)NC1=NS(=O)(=O)c2cnccc2N1 (stereo not drawn)
- Ratio (Rattus norvegicus [6]): 35
- Residual insulin release (Rattus norvegicus [30]): 8.6%
- EC50 (Rattus norvegicus [25]): 154 µM
- Residual insulin release (Rattus norvegicus [31]): 70.5%
- Residual insulin release (Rattus norvegicus [1]): 13.7%
- IC50 (Rattus norvegicus [32]): 154 µM

SMILES: Cc1ccc2c(c1)S(=O)(=O)N=C(NC(C)C)N2
- IC50 (Rattus norvegicus [5]): 2 µM
- Ratio (Rattus norvegicus [6]): 100
- EC50 (Rattus norvegicus [33]): 200 µM
- Residual insulin release (Rattus norvegicus [7]): 71.3%
- Residual insulin release (Rattus norvegicus [16]): 8.5%
- Residual insulin release (Rattus norvegicus [27]): 3.5%
- pKa [12]: 10.2

SMILES: COc1ccc2c(c1)S(=O)(=O)NC(NC1CCC1)=N2
- Residual insulin release (Rattus norvegicus [34]): 4%
- IC50 (Rattus norvegicus [5]): 2.2 µM
- Ratio (Rattus norvegicus [6]): 72
- EC50 (Rattus norvegicus [17]): 157 µM
- Residual insulin release (Rattus norvegicus [8]): 14.1%
- Residual insulin release (Rattus norvegicus [29]): 71.3%
